Consider 37 sequences from the array DNA melting data of Ke et al. (doi:10.1101/2024.01.08.574731).

A short description of data set [1]: folding enthalpy; higher = less favourable; fluorescence melt of hairpins on a sequencing array, two-state fit. To be noted: sodium 0.088 M. An outline of the steps: (§1)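 Melting temperature and folding enthalpy were obtained by bootstrapped two-state fitting. Fits used Cy3 fluorescence of library hairpins with annealed Cy3 and quencher oligos on a sequenced MiSeq flow cell, imaged in 50 mM Na-HEPES pH 8.0, 25 mM NaCl in 2.5 °C steps up to 60 °C and normalised to pre-quench Cy3 and control constructs. Four replicates were combined by inverse-variance weighting, and fitted temperatures were raised by 9.35 °C to match UV melts.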

Data set [2] can be described thus: melting temperature; fluorescence melt of hairpins on a sequencing array, two-state fit, raised by 9.35 °C to match UV melts. To be noted: sodium 0.088 M. An outline of the steps: as §1

Regarding GCGATGCCGAAAGGCCGC (((..(((....)))))), the folding enthalpy in data set [1] is -18 kcal/mol. For the same sequence, in data set [2], the Tm was 59.3 °C.
Take GCGATGCGAAAGCAGTGC ((..(((....)))..)): in data set [1], the folding enthalpy is -22.7 kcal/mol. For the same sequence, the Tm in data set [2] worked out at 58.3 °C.
As for GCGATGCGAAAGCCGCGC (((..((....))..))), in data set [1], the folding enthalpy was -27.7 kcal/mol. Further, in data set [2], the Tm amounted to 64.7 °C.
Turning to GCGATGCGAAAGCCTAGC ((.(.((....)).).)), the folding enthalpy in data set [1] was -21.8 kcal/mol. Besides, the Tm in data set [2] turned out to be 45 °C.
For GCGATGCGAAAGCGACGC (((..((....))..))), in data set [1], the folding enthalpy is -29.5 kcal/mol. For the same sequence, the Tm in data set [2] was 65.7 °C.
Consider GCGATGCGAAAGCGCCGC (((..((....))..))), for which the folding enthalpy in data set [1] is -30.5 kcal/mol. Further, in data set [2], the Tm is 62.1 °C.
Taken in the same sequence, the figures for GCGATGCGAAAGCTACGC (((..((....))..))) were -18.1 kcal/mol and 65 °C.
Taken in the same sequence, the figures for GCGATGCGAAAGCTCCGC (((..((....))..))) were -19.9 kcal/mol and 52.5 °C.
Take GCGATGCGAAAGCTTGGC ((.(.((....)).).)): in data set [1], the folding enthalpy was -15.1 kcal/mol. In addition, the Tm in data set [2] stood at 43.8 °C.
Take GCGATGGGAAACCATCAC (.(((((....))))).): the folding enthalpy in data set [1] was -15.9 kcal/mol. Besides, the Tm in data set [2] is 43.1 °C.
In the case of GCGATGGGAAACCGTCGC ((((.((....)).)))), the folding enthalpy in data set [1] was -50.2 kcal/mol. For the same sequence, the Tm in data set [2] is 58.9 °C.
GCGATGGGAAACTATCGC (((((.(....).))))): in data set [1], the folding enthalpy is -42 kcal/mol. In addition, the Tm in data set [2] was determined as 55.9 °C.
Taken in the same sequence, the figures for GCGATGGGTCGC ((((....)))) were -23.4 kcal/mol and 54.4 °C.
As for GCGATGGTTCGC ((((....)))), in data set [1], the folding enthalpy was -24.5 kcal/mol. Also, the Tm in data set [2] is 49.8 °C.
Regarding GCGATGTCGAAAGACCGC (((..(((....)))))), the folding enthalpy in data set [1] is -29.5 kcal/mol. In addition, the Tm in data set [2] worked out at 51 °C.
For the sequence GCGATGTCTCGC ((((....)))), the folding enthalpy in data set [1] is -19.6 kcal/mol. Further, the Tm in data set [2] is 48.6 °C.
For GCGATGTTCGC ((((...)))), the folding enthalpy in data set [1] was -18.5 kcal/mol. The Tm in data set [2] amounted to 49.9 °C.
Taken in the same sequence, the figures for GCGATTGCGAAAGCACGC (((..(((....)))))) were -20.1 kcal/mol and 51.4 °C.
With GCGATTGGAAACAACCGC (((.(((....))).))), the folding enthalpy in data set [1] is -32.7 kcal/mol. Besides, the Tm in data set [2] turned out to be 48.4 °C.
Taken in the same sequence, the figures for GCGATTGTCGC ((((...)))) were -19.6 kcal/mol and 48.2 °C.
GCGCAAGGAAACCTACGC (((.(.(....).).))): the folding enthalpy in data set [1] is -16.4 kcal/mol. Besides, in data set [2], the Tm is 34.6 °C.
In the case of GCGCACGAAAGTGACCGC ((((((....)))..))), in data set [1], the folding enthalpy is -21.9 kcal/mol. Besides, the Tm in data set [2] is 48.4 °C.
As for GCGCACGAAAGTGCCGC ((((((....))).))), the folding enthalpy in data set [1] was -17.5 kcal/mol. Also, the Tm in data set [2] turned out to be 62 °C.
Taken in the same sequence, the figures for GCGCACGAAAGTGCTCGC ((((((....)))..))) were -13.5 kcal/mol and 48.4 °C.
Consider GCGCACGAAAGTGTCCGC ((((((....)))..))), for which the folding enthalpy in data set [1] is -18.6 kcal/mol. In addition, the Tm in data set [2] was 48 °C.
With GCGCACGGAAACGTACGC (((.(((....))).))), in data set [1], the folding enthalpy was -44.3 kcal/mol. Besides, in data set [2], the Tm came to 56 °C.
With GCGCAGCGAAAGCAGGGC ((.(.((....)).).)), the folding enthalpy in data set [1] is -10.2 kcal/mol. Further, in data set [2], the Tm was found to be 51.2 °C.
In the case of GCGCAGCGAAAGCATCGC (((..((....))..))), the folding enthalpy in data set [1] was -9.43 kcal/mol. Also, the Tm in data set [2] is 47.4 °C.
For GCGCAGCGAAAGCCGAGC ((.(.((....)).).)), the folding enthalpy in data set [1] is -9.37 kcal/mol. In data set [2], the Tm stood at 46.7 °C.
Take GCGCAGCGAAAGCTCAGC ((..(((....)))..)): in data set [1], the folding enthalpy is -7.58 kcal/mol. Further, the Tm in data set [2] turned out to be 41 °C.
Turning to GCGCAGGGAAACCCACGC (((..((....))..))), in data set [1], the folding enthalpy is -26.7 kcal/mol. Further, in data set [2], the Tm worked out at 43.9 °C.
For the sequence GCGCAGGGAAACTTGCGC (((((.(....).))))), in data set [1], the folding enthalpy was -43.4 kcal/mol. In addition, the Tm in data set [2] came to 60.2 °C.
As for GCGCATCGAAAGATCCGC (((.(((....))).))), in data set [1], the folding enthalpy was -28.5 kcal/mol. In addition, the Tm in data set [2] turned out to be 47.8 °C.
For GCGCATGGAAACACGCAC (.((.((....)).)).), the folding enthalpy in data set [1] is -13.8 kcal/mol. Moreover, in data set [2], the Tm is 29 °C.
As for GCGCCACCGAAAGGTCGC (((..(((....)))))), the folding enthalpy in data set [1] is -23.5 kcal/mol. Also, in data set [2], the Tm stood at 51.4 °C.
Regarding GCGCCAGGAAACCGGCGC (((((.(....).))))), the folding enthalpy in data set [1] was -22.8 kcal/mol. Besides, in data set [2], the Tm worked out at 69.1 °C.
Taken in the same sequence, the figures for GCGCCAGGAAACTAGCGC ((((.((....)).)))) were -42.1 kcal/mol and 52.5 °C.
